Where “and” joins values, the source holds several entries; their conditions need not be identical. Identical values can stand only once.
Assays:
in vitro = conditions: dog
MDCK cells = MDCK cells treated for 48 h
[1] = tested on: influenza A and B viruses; assay: Plaque reduction assay, summary over the tested panel of viruses; type: cell-based; conditions: Influenza A virus, read-out: EC50 values against these viruses
A/WSN/33 (H1N1) [2] = assay: Time-of-addition experiment in MDCK cells; type: cell-based, influenza A virus; conditions: NMS-873 1.8 μM; for antiviral activity when added at 8 h post infection / effect on virus replication when present before or during infection: oseltamivir carboxylate 1 μM
[3] = tested on: influenza vRNPs (NP) nuclear export; type: cell-based, influenza A virus
A549 cells = assay: Cellular cytotoxicity in A549 cells; type: cell-based, human; conditions: 3 μM
Method in brief: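 A549 human alveolar epithelial cells were incubated with serial concentrations of the test compound, up to 3 μM, for 24 or 48 h. Cell viability was then measured by neutral red uptake.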

[4] = tested on: A/Washington/29/2009 (H1N1); type: cell-based, influenza A virus; conditions: NMS-873 1 or 3 μM, oseltamivir carboxylate 1 μM
[5] = tested on: B/Wisconsin/1/2010 (Yamagata); assay: Viral titer reduction at high MOI; type: cell-based, influenza B virus; conditions: both 12 h p.i. and 24 h p.i., MOI of 1, MDCK
A/WSN/33 (H1N1) [6] = type: cell-based, influenza A virus
[7] = tested on: A/WSN/33 (H1N1) viral proteins; type: cell-based, influenza A virus

Row | SMILES | CC50 (in vitro) [µM] | concentration up to which no cellular cytotoxicity was observed (MDCK cells) | EC50 [1] [µM] | antiviral efficacy when added at 6 h post infection (A/WSN/33 (H1N1) [2]) | antiviral activity when added at 8 h post infection (A/WSN/33 (H1N1) [2]) | effect on virus replication when present before or during infection (A/WSN/33 (H1N1) [2]) | NP subcellular localization [3] | virus entry and NP nuclear import [3] | cytotoxicity at highest drug concentration tested (A549 cells) | antiviral activity (viral titer) [4] | reduction of viral titer ([5]; 1 μM) | inhibition of virus (viral titer) ([5]; 3 μM) | reduction of viral titer (A/WSN/33 (H1N1) [6]) | levels of other viral proteins PA, PB1, HA and NS1 [7] | protein expression levels of M1 and NP [7]
1 | Cc1cc(OCc2nnc(SC3CCCC3)n2-c2cccnc2)ccc1-c1ccc(S(C)(=O)=O)cc1 [NMS-873] | 2.72 ± 0.03 | up to 1.85 μM | 0.028 to 0.056 | dramatically decreased | completely abolished | no antiviral activity was observed | NP largely accumulated in the nucleus | neither affected the virus entry nor NP nuclear import | not cytotoxic | potent antiviral activity | more than 1.8 log10 units | completely inhibited | 1.3–1.4 log10 units and 2.2–3.1 log10 units | broadly reduced | significantly reduced
2 | CCC(CC)O[C@@H]1C=C(C(=O)O)C[C@H](N)[C@H]1NC(C)=O [Oseltamivir carboxylate] | – | – | – | – | potent inhibition | no effect | – | – | – | – | – | – | 2.1–2.5 log10 units | – | –

Source: publication PMC6482079 (European journal of pharmaceutical sciences : official …, 2019)
